Compounds with a hit are over-represented: about 3.6% of the library has one in this group of screens.
MITF TRPM1 HTS: activators of MITF-driven TRPM1 promoter activity in SK-MEL-5 cells; SK-MEL-5 TRPM1-promoter luciferase, 24 h; % of positive control, neutral wells = 0; activation, % at 12.5 µM; 300,000 compounds, 0.75% hits; AID 588334;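 active = mean activation of at least 80% with every replicate also reaching 80%; inconclusive = mean reaches 80% but some replicate falls short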
HSF1 activator: increases HSF-1 driven luciferase reporter signal. NIH3T3-HGL HSF-1 luciferase reporter, MG132, 8 h; 100% = twice DMSO control signal. activation, % at 9 µM. 300,000 compounds, 1.7% hits. AID 504408;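 active = mean replicate activation of at least 50% with a set share of replicates each reaching 50%; inconclusive = only one of those two conditions met; inactive = mean below 50% and too few replicates reaching it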
SR-BI DiI inh: inhibitors of mouse SR-BI mediated HDL lipid uptake. Q61009. ldlA[mSR-BI] CHO cells, DiI-HDL uptake fluorescence, 3 h. inhibition, % at 12.5 µM. 320,000 compounds, 0.96% hits. AID 488896;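 active = mean replicate inhibition of at least 70% and a set share of replicates each scoring 70 or more; inconclusive = meets just one of the two criteria; inactive = fails both criteria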
Target sequence (Q61009 whole entry, looked up): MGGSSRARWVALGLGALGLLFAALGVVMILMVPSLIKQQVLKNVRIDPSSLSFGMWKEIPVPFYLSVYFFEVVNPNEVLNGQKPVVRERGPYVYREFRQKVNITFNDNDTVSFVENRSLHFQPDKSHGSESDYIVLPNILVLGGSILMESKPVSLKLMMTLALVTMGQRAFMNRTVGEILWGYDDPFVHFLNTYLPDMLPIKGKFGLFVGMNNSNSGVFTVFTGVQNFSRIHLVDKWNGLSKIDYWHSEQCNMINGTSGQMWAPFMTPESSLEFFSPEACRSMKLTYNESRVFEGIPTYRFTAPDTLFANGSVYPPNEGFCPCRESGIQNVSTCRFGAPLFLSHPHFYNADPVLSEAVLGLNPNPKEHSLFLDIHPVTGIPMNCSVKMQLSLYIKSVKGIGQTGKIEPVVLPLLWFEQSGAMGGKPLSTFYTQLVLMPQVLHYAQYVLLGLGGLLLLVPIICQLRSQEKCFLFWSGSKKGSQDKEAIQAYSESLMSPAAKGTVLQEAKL
SR-BI DiI-HDL act: SR-BI HDL lipid transfer activation | CHO ldlA[mSR-BI] cells, DiI-HDL uptake fluorescence, 3 h; 100 = double the neutral-control signal | activation, % at 12.5 µM | 320,000 compounds, 0.096% hits;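 active = mean replicate activation of at least 60% and every replicate at or above 60%; inconclusive = mean or all-replicate condition met, but not both; inactive = mean below 60% and not all replicates reaching 60%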
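Test system: SR-BI-overexpressing, LDLR-lacking CHO cells; Medium: Ham's F12 with 0.5% BSA, HEPES 25 mM, pH 7.4; Schedule: 3 h, 37 °C; Technique: bottom-read fluorescence, 550/595 nm.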
Wnt act: activates Wnt/beta-catenin signaling in a reporter cell assay. activator, plate reader. 300,000 compounds, 1.2% hits. activation, % at 9.35 µM; in the data active = activation above about 30%, passing the limit was not always enough; inconclusive = no clear call, values can overlap the other calls
Each line names hits and unclear results; the compound was inactive in the other large screens.

COc1ccc(CN2C[C@@H](CO)O[C@@H](n3cnc4c(NC5CC5)ncnc43)C2)cc1	none (no result: MITF TRPM1 HTS, HSF1 activator, SR-BI DiI inh, SR-BI DiI-HDL act)
CCCc1ccc(-c2cc(NC(=O)Cc3c(C)[nH]c4ccccc34)ccc2N(C)c2cccnc2)cc1	none (no result: MITF TRPM1 HTS, HSF1 activator, SR-BI DiI inh, SR-BI DiI-HDL act)
Oc1ccc(/C=N/NC(=S)NCc2ccco2)cc1	none (no result: Wnt act)
Cc1ccc(-n2cnc3c(=O)[nH]cnc32)cc1[N+](=O)[O-]	none (no result: HSF1 activator)
O=C(Nc1ccc(N2CCOCC2)cc1)c1csc(COCCO)n1	none (no result: MITF TRPM1 HTS, HSF1 activator, SR-BI DiI inh, SR-BI DiI-HDL act)
C[C@H]1CN(S(=O)(=O)C(C)(C)C)[C@@H](CCO)/C1=C\CCO	none (no result: MITF TRPM1 HTS, HSF1 activator, SR-BI DiI inh, SR-BI DiI-HDL act)
Cc1ccc(C(=O)CCC(=O)OCC(=O)NNC(=O)c2ccccc2Cl)cc1	none (no result: HSF1 activator)
O=C(CC1C(=O)NCCN1C(=O)Nc1ccccc1)Nc1cc(Cl)cc(Cl)c1 (configuration not stated)	SR-BI DiI-HDL act inconclusive
CCCOc1ccc(-c2nnc(N)s2)cc1	Wnt act 36 (no result: SR-BI DiI inh, SR-BI DiI-HDL act)
O=C(Nc1nnc(-c2ccccc2F)s1)C1CCCO1 (configuration not stated)	Wnt act 51
COc1ccc(Oc2ccccc2/C=C/C(=O)O)cc1	SR-BI DiI-HDL act 536 (no result: MITF TRPM1 HTS)
O=C(/C=C/c1ccc(Cl)cc1Cl)N1CCc2ccccc21	HSF1 activator 55.0, Wnt act 48.5
COc1cc(C=NN=c2sc3ccccc3n2C)ccc1OCCO	Wnt act 33.6 (no result: MITF TRPM1 HTS, HSF1 activator, SR-BI DiI inh, SR-BI DiI-HDL act)
COc1ccc(NC(=O)/C(C#N)=C/c2c(C)nn(-c3ccc(F)cc3)c2Cl)cc1OC	SR-BI DiI inh 76 (no result: Wnt act)
CCSc1nnc(NC(=O)c2ccccc2)s1	MITF TRPM1 HTS 104.3
CC(=O)c1sc(NCc2ccc(C)cc2)nc1C	MITF TRPM1 HTS inconclusive, HSF1 activator 65
Cn1nc(-c2ccc(Cl)cc2)c2cc(C(=O)NCC3CCCO3)sc21 (configuration not stated)	SR-BI DiI inh 87.4
CCOc1ccc(/C=N/NC(=O)c2nnn(-c3nonc3N)c2-c2ccc(OCC)cc2)cc1	none
CC(C)C(c1nnnn1C1CCCC1)N1CCc2ccccc21 (configuration not stated)	none (no result: HSF1 activator)
Cc1ccc(-c2csc(NC(=O)c3cccc([N+](=O)[O-])c3)n2)cc1	HSF1 activator 64
CCCCn1c(CN2CCN(C(=O)OCC)CC2)nc2c1c(=O)n(C)c(=O)n2C	Wnt act 42
CCCc1cc(C(=O)Nc2ccc(C)cc2)no1	Wnt act 56 (no result: MITF TRPM1 HTS)
COc1ccccc1C(=O)Nc1ccc2c(c1)CN(C(=O)CSC)CC2	none
Cc1cccc(-c2cc3nc4c(c(N5CCC6(CC5)OCCO6)n3n2)CCCC4)c1	MITF TRPM1 HTS 91 (no result: HSF1 activator)
CCNC(=O)C1CCCN(C(=O)c2cccs2)CC1 (configuration not stated)	none (no result: MITF TRPM1 HTS, HSF1 activator, SR-BI DiI inh, SR-BI DiI-HDL act)
CCC1CCCCN1C(=O)COC(=O)c1cncc(Br)c1 (configuration not stated)	none (no result: MITF TRPM1 HTS, HSF1 activator, SR-BI DiI inh, SR-BI DiI-HDL act)
O=C(N[C@H](Cc1ccccc1)C(=O)N1CCN(c2ncccn2)CC1)[C@H]1O[C@@H](n2ccc(=O)[nH]c2=O)[C@H](O)[C@@H]1O	none (no result: MITF TRPM1 HTS, HSF1 activator, SR-BI DiI inh, SR-BI DiI-HDL act)
CCOc1ccc(Oc2ccc(NS(=O)(=O)c3ccc(CCC(=O)O)cc3)cc2)cc1	none (no result: MITF TRPM1 HTS, HSF1 activator, SR-BI DiI inh, SR-BI DiI-HDL act)
CCOC(=O)COc1ccc(/C=C/[N+](=O)[O-])c(OCC(=O)OCC)c1	HSF1 activator 197 (no result: Wnt act)
Cn1c(CSc2nc3ccccc3s2)nc2ccccc21	HSF1 activator 76 (no result: Wnt act)
Cc1nc(-c2cc(-c3nc(-c4ccc(C(F)(F)F)cc4)no3)no2)cs1	none
FC(F)(F)c1cc(Cl)c2nc(-c3ccccc3)c(Cc3ccccc3)n2c1	none (no result: MITF TRPM1 HTS, HSF1 activator, SR-BI DiI inh, SR-BI DiI-HDL act)
c1ccc(SCc2cc(-c3ccccc3)no2)cc1	MITF TRPM1 HTS 94, HSF1 activator 67
CC(=O)Nc1ccc(C(=O)N2CCCCC2c2cc(C(=O)NCc3ccc(F)cc3)no2)cc1 (configuration not stated)	none (no result: MITF TRPM1 HTS, HSF1 activator, SR-BI DiI inh, SR-BI DiI-HDL act)
CC(C)NC(=O)c1ccc2c3n(nc2c1)-c1ccc(Cl)cc1CO3	MITF TRPM1 HTS 102, Wnt act 34
O=[N+]([O-])/C=C/c1c(OCc2ccccc2)ccc2ccccc12	none (no result: Wnt act)
COc1ccc(OC)c(-c2nn(-c3ccccc3)cc2C(=O)NC2(C)CCS(=O)(=O)C2)c1 (configuration not stated)	none (no result: MITF TRPM1 HTS, HSF1 activator, SR-BI DiI inh, SR-BI DiI-HDL act)
Cc1cccc(-c2cc3nc4c(c(N5CCOCC5)n3n2)CCCC4)c1	none (no result: HSF1 activator)
O=S(=O)(c1ccccc1)N(F)S(=O)(=O)c1ccccc1	none (no result: HSF1 activator)
CCOC(=O)[C@@H]1CSCCS(=O)(=O)N1C(=O)[C@H](CCSC)NC(=O)OC(C)(C)C	none (no result: MITF TRPM1 HTS, HSF1 activator, SR-BI DiI inh, SR-BI DiI-HDL act)
O=C(O)c1cc(-c2ccc(-c3c(-c4ccc5c(c4)OCO5)noc3-c3ccsc3)cc2)nc2ccccc12	MITF TRPM1 HTS 96.5
CSc1ccc(OC2(C)CCN(Cc3ccc(OC(C)C)cc3)C2)cc1 (configuration not stated)	none (no result: MITF TRPM1 HTS, HSF1 activator, SR-BI DiI inh, SR-BI DiI-HDL act)
CN(Cc1nc(-c2ccccc2)no1)C1CCOCC1	Wnt act 41 (no result: SR-BI DiI inh, SR-BI DiI-HDL act)
C=CCC[C@H](CCCCC)OC(=O)/C=C/[C@@H](O)[C@H](O)C[C@H](O)CC=C	none (no result: MITF TRPM1 HTS, HSF1 activator, SR-BI DiI inh, SR-BI DiI-HDL act)
CCC(=O)Nc1ccccc1C(=O)OCC(=O)c1ccccc1	HSF1 activator 79 (no result: Wnt act)
COc1cccc(C(=O)COC(=O)C(C)N2C(=O)C3C4C=CC(C4)C3C2=O)c1 (configuration not stated)	HSF1 activator 57 (no result: Wnt act)
COc1ccccc1OCc1cc(C(=O)N2CC3C[C@@H]4CC2C[C@H](C3)C4)no1	MITF TRPM1 HTS 89
Cc1ccc(C)c2[nH]c(=O)c(CN(Cc3cccs3)C(=S)NCc3ccco3)cc12	HSF1 activator 76.6 (no result: Wnt act)
CCOc1ccc(NC(=O)CN(C)C(=O)c2cc([N+](=O)[O-])ccc2N2CCCCC2)cc1OCC	none
Cc1c(C=C(C#N)c2ccc([N+](=O)[O-])cc2)c(=O)n(-c2ccccc2)n1C	none (no result: HSF1 activator)
Cc1[nH]n(-c2ccccc2)c(=O)c1C(C[N+](=O)[O-])c1ccc(F)cc1 (configuration not stated)	HSF1 activator 281.7 (no result: Wnt act)
COc1cc2ccccc2cc1C(=O)OCC(=O)N(CC(C)C)c1c(N)n(Cc2ccccc2)c(=O)[nH]c1=O	SR-BI DiI inh 80

Screening data: PubChem BioAssay, Broad Institute
